Calls of active or inactive are those of the source. No cut-off for these calls is given here.
Experiments:
Bacillus thuringiensis [1] = assay: Antimicrobial activity against Bacillus thuringiensis assessed as zone of inhibition at 30 uL for 24 hrs at 30 degC by disk diffusion test; assay type: functional
Summary of the method: (§1)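 Agar well diffusion on Mueller Hinton agar seeded with 0.1 mL broth culture (18–24 h), adjusted to 0.5 McFarland (about 1×10^8 bacteria or 1×10^6 yeast cells/mL). A 6 mm well is filled with 30 µL of compound from a fresh 1000 µg/mL DMSO stock. Plates are held at 30 °C for 24 h and inhibition zone diameter is read in mm.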

MCF7 [2] = assay: Induction of necrosis in human MCF7 cells at 20 uM after 48 hrs by Hoechst 33258/propidium iodide staining based phase contrast microscopic analysis; assay type: functional
Summary of the method: (§2)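 Cells in 48-well plates treated with 0.5, 10, 20 or 40 µM for 24 and 48 h. Values are read at 48 h, 20 µM for test agents and 0.5 µM for controls. Staining is Hoechst 33258/propidium iodide double staining with fluorescence microscopy. Blue nuclei are viable or early-to-mid apoptotic, and pink nuclei are late apoptotic or necrotic. Apoptosis and necrosis are scored from chromatin condensation as % of cells. Cells are grown at 37 °C in 5% CO2 in RPMI, DMEM or McCoy's 5A with 10–15% heat-inactivated FCS.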

Nakaseomyces glabratus = assay: Antimicrobial activity against Candida glabrata assessed as zone of inhibition at 30 uL for 24 hrs at 30 degC by disk diffusion test; assay type: functional, organism-based; summary of the method: as §1
Micrococcus luteus = assay: Antimicrobial activity against Micrococcus luteus ATCC 9341 assessed as zone of inhibition at 30 uL for 24 hrs at 30 degC by disk diffusion test; assay type: functional, organism-based; summary of the method: as §1
Pseudomonas aeruginosa = assay: Antimicrobial activity against Pseudomonas aeruginosa ATCC 35032 assessed as zone of inhibition at 30 uL for 24 hrs at 37 degC by disk diffusion test; assay type: functional, organism-based
Summary of the method: (§3)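 Compound (30 µL of a fresh 1000 µg/mL DMSO stock) goes into a 6 mm well cut in Mueller Hinton agar inoculated with 0.1 mL broth culture adjusted to 0.5 McFarland (about 1×10^8 cells/mL). Plates are incubated 24 h at 37 °C, then zone of inhibition diameter is measured in mm.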

[3] = Antiproliferative activity against human Saos2 cells after 24 and 72 hrs by MTT assay; assay type: functional, cell-based; settings: SAOS-2
Summary of the method: (§4)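 ATCC human cell lines are kept in RPMI, DMEM or McCoy's 5A with 10–15% heat-inactivated FCS at 37 °C and 5% CO2. They are seeded at 1×10^4–1×10^5 cells/mL in 48-well plates and exposed to 0.5, 10, 20 or 40 µM. Viability is read by MTT (590 nm) at 24 and 72 h. Growth is expressed relative to untreated cells and IC50 is fitted, in triplicate.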

HeLa [4] = assay: Induction of apoptosis in human HeLa cells at 20 uM after 48 hrs by Hoechst 33258/propidium iodide staining based phase contrast microscopic analysis; assay type: functional; summary of the method: as §2
Caco-2 [5] = assay: Antiproliferative activity against human Caco2 cells after 24 and 72 hrs by MTT assay; assay type: functional, cell-based; summary of the method: as §4
MCF7 [6] = assay: Induction of apoptosis in human MCF7 cells at 20 uM after 48 hrs by Hoechst 33258/propidium iodide staining based phase contrast microscopic analysis; assay type: functional; summary of the method: as §2
Proteus vulgaris = assay: Antimicrobial activity against Proteus vulgaris ATCC 33420 assessed as zone of inhibition at 30 uL for 24 hrs at 37 degC by disk diffusion test; assay type: functional, organism-based; summary of the method: as §3
Bacillus cereus [7] = assay: Antimicrobial activity against Bacillus cereus ATCC 11778 for 24 hrs by microdillution method; assay type: functional
Summary of the method: (§5)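 Broth microdilution. Compound is dissolved in DMSO (2 mg/mL) and diluted in Mueller Hinton broth as two-fold serial dilutions from 256 to 0.125 µg/mL. Bacteria are pre-grown in nutrient broth at 30 °C, and the final inoculum is about 10^6 cfu/mL. Tests are incubated 37 °C for 24 h. MIC is the lowest concentration giving complete inhibition. Streptomycin is the positive control.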

HT-29 [8] = assay: Antiproliferative activity against human HT-29 cells after 24 and 72 hrs by MTT assay; assay type: functional, cell-based; summary of the method: as §4
Bacillus thuringiensis [9] = assay: Antimicrobial activity against Bacillus thuringiensis for 24 hrs by microdillution method; assay type: functional; summary of the method: as §5
HL-60 [10] = assay: Induction of apoptosis in human HL60 cells at 20 uM after 48 hrs by Hoechst 33258/propidium iodide staining based phase contrast microscopic analysis; assay type: functional; summary of the method: as §2
Salmonella typhimurium = assay: Antimicrobial activity against Salmonella typhimurium ATCC 14028 assessed as zone of inhibition at 30 uL for 24 hrs at 37 degC by disk diffusion test; assay type: functional, organism-based; settings: Salmonella enterica subsp. enterica serovar Typhimurium; summary of the method: as §3
Bacillus subtilis [11] = assay: Antimicrobial activity against Bacillus subtilis ATCC 6633 for 24 hrs by microdillution method; assay type: functional; summary of the method: as §5
Candida albicans = assay: Antimicrobial activity against Candida albicans ATCC 10231 assessed as zone of inhibition at 30 uL for 24 hrs at 30 degC by disk diffusion test; assay type: functional, organism-based; summary of the method: as §1
SAOS-2 [12] = assay: Induction of necrosis in human Saos2 cells at 20 uM after 48 hrs by Hoechst 33258/propidium iodide staining based […] microscopic analysis; assay type: functional; summary of the method: as §2
[13] = system: Staphylococcus epidermidis; assay: Antimicrobial activity against Staphylococcus epidermidis ATCC 12228 assessed as zone of inhibition at 30 uL for 24 hrs at 37 degC by disk diffusion test; assay type: functional, organism-based; summary of the method: as §3
Klebsiella pneumoniae = assay: Antimicrobial activity against Klebsiella pneumoniae ATCC 13882 assessed as zone of inhibition at 30 uL for 24 hrs at 37 degC by disk diffusion test; assay type: functional, organism-based; summary of the method: as §3
Cyberlindnera jadinii = assay: Antimicrobial activity against Candida utilis ATCC 9950 assessed as zone of inhibition at 30 uL for 24 hrs at 30 degC by disk diffusion test; assay type: functional, organism-based; summary of the method: as §1
MCF7 [14] = assay: Antiproliferative activity against human MCF7 cells after 24 and 72 hrs by MTT assay; assay type: functional, cell-based; summary of the method: as §4
HL-60 [15] = assay: Antiproliferative activity against human HL60 cells after 24 and 72 hrs by MTT assay; assay type: functional, cell-based; summary of the method: as §4
Caco-2 [16] = assay: Induction of necrosis in human Caco2 cells at 20 uM after 48 hrs by Hoechst 33258/propidium iodide staining based phase contrast microscopic analysis; assay type: functional; summary of the method: as §2
SAOS-2 [17] = assay: Induction of apoptosis in human Saos2 cells at 20 uM after 48 hrs by Hoechst 33258/propidium iodide staining based phase contrast microscopic analysis; assay type: functional; summary of the method: as §2
Saccharomyces cerevisiae = assay: Antimicrobial activity against Saccharomyces cerevisiae ATCC 9763 assessed as zone of inhibition at 30 uL for 24 hrs at 30 degC by disk diffusion test; assay type: functional, organism-based; summary of the method: as §1
HeLa [18] = assay: Antiproliferative activity against human HeLa cells after 24 and 72 hrs by MTT assay; assay type: functional, cell-based; summary of the method: as §4
HT-29 [19] = assay: Induction of apoptosis in human HT-29 cells at 20 uM after 48 hrs by Hoechst 33258/propidium iodide staining based phase contrast microscopic analysis; assay type: functional; summary of the method: as §2
Bacillus subtilis [20] = assay: Antimicrobial activity against Bacillus subtilis ATCC 6633 assessed as zone of inhibition at 30 uL for 24 hrs at 30 degC by disk diffusion test; assay type: functional; summary of the method: as §1
Bacillus cereus [21] = assay: Antimicrobial activity against Bacillus cereus ATCC 11778 assessed as zone of inhibition at 30 uL for 24 hrs at 30 degC by disk diffusion test; assay type: functional; summary of the method: as §1
Staphylococcus aureus = assay: Antimicrobial activity against Staphylococcus aureus ATCC 25923 assessed as zone of inhibition at 30 uL for 24 hrs at 37 degC by disk diffusion test; assay type: functional, organism-based; summary of the method: as §3
Enterococcus faecalis = assay: Antimicrobial activity against Enterococcus faecalis ATCC 29212 assessed as zone of inhibition at 30 uL for 24 hrs at 37 degC by disk diffusion test; assay type: functional, organism-based; summary of the method: as §3
HL-60 [22] = assay: Induction of necrosis in human HL60 cells at 20 uM after 48 hrs by Hoechst 33258/propidium iodide staining based phase contrast microscopic analysis; assay type: functional; summary of the method: as §2
HeLa [23] = assay: Induction of necrosis in human HeLa cells at 20 uM after 48 hrs by Hoechst 33258/propidium iodide staining based phase contrast microscopic analysis; assay type: functional; summary of the method: as §2
Escherichia coli = assay: Antimicrobial activity against Escherichia coli ATCC 25922 assessed as zone of inhibition at 30 uL for 24 hrs at 37 degC by disk diffusion test; assay type: functional, organism-based; summary of the method: as §3
Caco-2 [24] = assay: Induction of apoptosis in human Caco2 cells at 20 uM after 48 hrs by Hoechst 33258/propidium iodide staining based phase contrast microscopic analysis; assay type: functional; summary of the method: as §2
Candida tropicalis = assay: Antimicrobial activity against Candida tropicalis assessed as zone of inhibition at 30 uL for 24 hrs at 30 degC by disk diffusion test; assay type: functional, organism-based; summary of the method: as §1
HT-29 [25] = assay: Induction of necrosis in human HT-29 cells at 20 uM after 48 hrs by Hoechst 33258/propidium iodide staining based phase contrast microscopic analysis; assay type: functional; summary of the method: as §2

IC50 (Caco-2 [5]) [µM] | MIC (Bacillus cereus [7]) | IC50 (HT-29 [8]) [µM] | MIC (Bacillus thuringiensis [9]) | MIC (Bacillus subtilis [11]) | Compound | diameter of the inhibition zone (DIZ) (Bacillus thuringiensis [1]) | Activity (MCF7 [2]) [%] | diameter of the inhibition zone (DIZ) (Nakaseomyces glabratus) | diameter of the inhibition zone (DIZ) (Micrococcus luteus) | diameter of the inhibition zone (DIZ) (Pseudomonas aeruginosa) | IC50 [3] [µM] | Activity (HeLa [4]) [%] | Activity (MCF7 [6]) [%] | diameter of the inhibition zone (DIZ) (Proteus vulgaris) | Activity (HL-60 [10]) [%] | diameter of the inhibition zone (DIZ) (Salmonella typhimurium) | diameter of the inhibition zone (DIZ) (Candida albicans) | Activity (SAOS-2 [12]) [%] | diameter of the inhibition zone (DIZ) [13] | diameter of the inhibition zone (DIZ) (Klebsiella pneumoniae) | other results
16.1 | inactive | 8.01 | inactive | inactive | CC1(C)CC[C@]2(C(=O)OCc3ccccc3)CC[C@]3(C)C(=CC[C@@H]4[C@@]5(C)CC[C@H](O)[C@@](C)(/C=N/O)[C@@H]5CC[C@]43C)[C@@H]2C1 | inactive | 54 | inactive | inactive | inactive | 10.3 | 11 | 12 | inactive | 8 | inactive | inactive | 23 | inactive | inactive | diameter of the inhibition zone (DIZ) (Cyberlindnera jadinii): inactive; IC50 (MCF7 [14]): 6.67 µM; IC50 (HL-60 [15]): 10.6 µM; Activity (Caco-2 [16]): 32%; Activity (SAOS-2 [17]): 9%; diameter of the inhibition zone (DIZ) (Saccharomyces cerevisiae): inactive; IC50 (HeLa [18]): 28.9 µM; Activity (HT-29 [19]): 12%; diameter of the inhibition zone (DIZ) (Bacillus subtilis [20]): inactive; diameter of the inhibition zone (DIZ) (Bacillus cereus [21]): inactive; diameter of the inhibition zone (DIZ) (Staphylococcus aureus): inactive; diameter of the inhibition zone (DIZ) (Enterococcus faecalis): inactive; Activity (HL-60 [22]): 41%; Activity (HeLa [23]): 32%; diameter of the inhibition zone (DIZ) (Escherichia coli): inactive; Activity (Caco-2 [24]): 11%; diameter of the inhibition zone (DIZ) (Candida tropicalis): inactive; Activity (HT-29 [25]): 29%
11.1 | inactive | 8.51 | inactive | inactive | CC1(C)CC[C@]2(C(=O)OCc3ccccc3)CC[C@]3(C)C(=CC[C@@H]4[C@@]5(C)CC[C@H](O)[C@@](C)(C=O)[C@@H]5CC[C@]43C)[C@@H]2C1 | inactive | 57 | inactive | inactive | inactive | 12.7 | 4 | 4 | inactive | 6 | inactive | inactive | 30 | inactive | inactive | diameter of the inhibition zone (DIZ) (Cyberlindnera jadinii): inactive; IC50 (MCF7 [14]): 5.15 µM; IC50 (HL-60 [15]): 8.14 µM; Activity (Caco-2 [16]): 15%; Activity (SAOS-2 [17]): 9%; diameter of the inhibition zone (DIZ) (Saccharomyces cerevisiae): inactive; IC50 (HeLa [18]): 74.2 µM; Activity (HT-29 [19]): 1%; diameter of the inhibition zone (DIZ) (Bacillus subtilis [20]): inactive; diameter of the inhibition zone (DIZ) (Bacillus cereus [21]): inactive; diameter of the inhibition zone (DIZ) (Staphylococcus aureus): inactive; diameter of the inhibition zone (DIZ) (Enterococcus faecalis): inactive; Activity (HL-60 [22]): 48%; Activity (HeLa [23]): 45%; diameter of the inhibition zone (DIZ) (Escherichia coli): inactive; Activity (Caco-2 [24]): 1%; diameter of the inhibition zone (DIZ) (Candida tropicalis): inactive; Activity (HT-29 [25]): 22%
